Source: article PMC10784678 (Food Chemistry: X, 2023)
Converted amounts (≈) assume the structure as drawn. Like-named read-outs stand apart in the source and are kept apart here.

Key:
DPP-IV [1] = molecular target: T1, DPP-IV (Homo sapiens, UniProt P27487); assay: biochemical
DPP-IV [2] = molecular target: T1, DPP-IV; conditions: read-out: IC50 DPP-IV; ref Li et al., 2022; cited from earlier work
[3] = DPPH radical scavenging activity; conditions: positive control
Procedure, shortened: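 Test fractions in 80 % methanol at 2–14 µg/mL; positive control at 1–7 µg/mL. 50 µL sample plus 200 µL 0.1 mM DPPH in methanol, kept from light and shaken 30 min, then read at 517 nm.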

[4] = ABTS radical scavenging activity; conditions: positive control
Procedure, shortened: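 Test fractions in 70 % ethanol at 2–8 µg/mL; positive control at 1–7 µg/mL. Radical made by holding 7 mM ABTS with 0.14 M K₂S₂O₈ for 14 h, then diluted 35-fold in anhydrous ethanol. Sample mixed with radical solution, 6 min dark at 30°C, A734.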

Caco-2 cells [5] = assay: Inhibition of H2O2-induced intracellular ROS production; type: cell-based; conditions: positive control 10 μg/mL, 1.0 mmol/L H2O2 6 h; H2O2 group 181.61 %
Caco-2 cells [6] = assay: Cytoprotective activity against H2O2-induced cell apoptosis; type: cell-based; conditions: positive control 10 μg/mL; H2O2 group 23.84 %, control 3.92 %
α-glucosidase = α-glucosidase (Saccharomyces cerevisiae, UniProt P53341); conditions: read-out: IC50 α-glucosidase; ref Tan et al. (2017); cited from earlier work
Sequence of α-glucosidase (P53341 whole entry): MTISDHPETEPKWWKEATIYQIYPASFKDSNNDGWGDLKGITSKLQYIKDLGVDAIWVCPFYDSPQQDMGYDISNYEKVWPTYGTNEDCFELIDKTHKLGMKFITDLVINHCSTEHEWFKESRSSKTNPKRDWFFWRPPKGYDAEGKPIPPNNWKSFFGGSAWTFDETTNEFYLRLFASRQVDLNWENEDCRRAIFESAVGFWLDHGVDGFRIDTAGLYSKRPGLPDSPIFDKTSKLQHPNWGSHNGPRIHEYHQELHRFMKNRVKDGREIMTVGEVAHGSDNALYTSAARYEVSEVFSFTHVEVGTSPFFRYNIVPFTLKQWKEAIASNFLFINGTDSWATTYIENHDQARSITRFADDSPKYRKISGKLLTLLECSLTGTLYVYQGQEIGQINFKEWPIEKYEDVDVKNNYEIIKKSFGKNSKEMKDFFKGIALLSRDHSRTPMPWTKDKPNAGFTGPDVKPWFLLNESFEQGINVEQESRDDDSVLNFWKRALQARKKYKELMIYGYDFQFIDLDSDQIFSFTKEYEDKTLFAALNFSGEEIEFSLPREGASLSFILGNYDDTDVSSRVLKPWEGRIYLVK

[7] = read-out: IC50 DPP-Ⅳ, phenolic standards

T1 sequence (P27487 whole entry): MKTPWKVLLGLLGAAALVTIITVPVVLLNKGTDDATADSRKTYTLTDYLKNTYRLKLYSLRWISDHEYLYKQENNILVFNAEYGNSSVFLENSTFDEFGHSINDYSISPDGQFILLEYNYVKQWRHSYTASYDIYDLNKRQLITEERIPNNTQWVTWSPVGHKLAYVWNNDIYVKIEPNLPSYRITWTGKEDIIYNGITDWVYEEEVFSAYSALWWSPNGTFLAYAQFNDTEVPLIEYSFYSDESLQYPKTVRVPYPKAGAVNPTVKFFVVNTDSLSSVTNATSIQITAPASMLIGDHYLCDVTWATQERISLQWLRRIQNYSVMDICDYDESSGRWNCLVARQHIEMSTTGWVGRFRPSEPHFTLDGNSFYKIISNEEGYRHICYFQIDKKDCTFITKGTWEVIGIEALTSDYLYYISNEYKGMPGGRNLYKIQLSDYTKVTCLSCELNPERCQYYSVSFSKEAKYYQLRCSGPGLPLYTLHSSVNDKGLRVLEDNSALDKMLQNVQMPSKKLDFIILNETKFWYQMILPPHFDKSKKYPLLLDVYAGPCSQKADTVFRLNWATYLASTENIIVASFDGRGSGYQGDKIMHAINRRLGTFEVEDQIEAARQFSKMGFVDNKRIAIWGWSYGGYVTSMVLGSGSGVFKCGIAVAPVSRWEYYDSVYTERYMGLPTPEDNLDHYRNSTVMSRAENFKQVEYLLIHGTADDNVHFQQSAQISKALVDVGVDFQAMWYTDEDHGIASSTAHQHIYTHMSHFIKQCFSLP

## Oc1cc(O)c2c(c1)O[C@H](c1ccc(O)c(O)c1)[C@@H](O)C2 [(+) - Catechin]
DPP-IV [1]; [7]
  IC50: 132.8 ± 0.99 µM

## Oc1cc(O)c2c(c1)O[C@H](c1ccc(O)c(O)c1)[C@H](O)C2 [(-) - Epicatechin]
DPP-IV [1]
  IC50: 104.3 ± 0.95 µM

## O=C(O)/C=C/c1ccc(O)c(O)c1 [Caffeic acid]
DPP-IV [1]
  IC50: 162.48 ± 0.16 µM

## O=C(/C=C/c1ccc(O)c(O)c1)O[C@@H]1C[C@](O)(C(=O)O)C[C@@H](O)[C@H]1O [Chlorogenic acid]
DPP-IV [1]
  IC50: 31.2 ± 2.58 µM
DPP-IV [2]
  IC50: 78.8 µM

## Oc1cc(O)c2c(c1)O[C@H](c1cc(O)c(O)c(O)c1)[C@@H](O)C2 [Gallocatechin]
DPP-IV [1]
  IC50: 81.9 ± 2.54 µM

## COC(=O)[C@]1(O)C[C@@H](O)[C@@H](O)[C@H](OC(=O)/C=C/c2ccc(O)c(O)c2)C1 [Methyl chlorogenic acid]
DPP-IV [1]; [7]
  IC50: 192 ± 1.93 µM

## Oc1cc(O)c2c(c1)O[C@H](c1ccc(O)c(O)c1)[C@H](O)[C@H]2c1c(O)cc(O)c2c1O[C@H](c1ccc(O)c(O)c1)[C@@H](O)C2 [Procyanidin B1]
DPP-IV [1]
  IC50: > 200 µM

## O=C(O)c1ccc(O)c(O)c1 [Protocatechuic acid]
DPP-IV [1]
  IC50: > 200 µM

## O=C(O)[C@]1(O)C[C@@H](O)[C@@H](O)[C@H](O)C1 [Quinic acid]
DPP-IV [1]
  IC50: > 200 µM

## O=C(O)c1ccccc1O [Salicylic acid]
DPP-IV [1]
  IC50: > 200 µM

## O=C1c2c(O)cc(O)cc2OC(c2ccc(O)c(O)c2)C1O (centres unmarked) [Taxifolin]
DPP-IV [1]
  IC50: 78.92 ± 0.62 µM

## O=C1O[C@H]([C@@H](O)CO)C(O)=C1O [Vc]
[3]
  IC50 DPPH radical scavenging: 1.93 ± 0.01 µg/mL (≈ 11 µM)
[4]
  IC50 ABTS radical scavenging: 3.58 ± 0.03 µg/mL (≈ 20.3 µM)
Caco-2 cells [5]
  intracellular ROS level: 110.92%
Caco-2 cells [6]
  apoptosis rate: 6.58%

## Oc1cc(O)c2c(c1)O[C@H](c1ccc(O)c(O)c1)[C@@H](O)C2 [catechin]
α-glucosidase
  IC50: 13.4 µM
